# Screening results deposited in PubChem by The Scripps Research Institute Molecular Screening Center.
# Compounds with a hit are over-represented: about 2.1% of the library has one in this group of screens.
# CHRM5 agonist: human M5 muscarinic receptor agonists, primary screen, CHO-K1 cells, Fluo-8 calcium fluorescence; actives 0.19% (n = 360,000); activation, % at 3 µM; CHO-K1 hM5 cells; 0% DMSO wells, 100% maximal acetylcholine response;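 active means activation above the run's mean over test compounds plus 3 SD, cut at about 23% in these data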;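 further: signal is peak over basal fluorescence ratio across the kinetic read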
# Target sequence (P08912 whole entry, looked up): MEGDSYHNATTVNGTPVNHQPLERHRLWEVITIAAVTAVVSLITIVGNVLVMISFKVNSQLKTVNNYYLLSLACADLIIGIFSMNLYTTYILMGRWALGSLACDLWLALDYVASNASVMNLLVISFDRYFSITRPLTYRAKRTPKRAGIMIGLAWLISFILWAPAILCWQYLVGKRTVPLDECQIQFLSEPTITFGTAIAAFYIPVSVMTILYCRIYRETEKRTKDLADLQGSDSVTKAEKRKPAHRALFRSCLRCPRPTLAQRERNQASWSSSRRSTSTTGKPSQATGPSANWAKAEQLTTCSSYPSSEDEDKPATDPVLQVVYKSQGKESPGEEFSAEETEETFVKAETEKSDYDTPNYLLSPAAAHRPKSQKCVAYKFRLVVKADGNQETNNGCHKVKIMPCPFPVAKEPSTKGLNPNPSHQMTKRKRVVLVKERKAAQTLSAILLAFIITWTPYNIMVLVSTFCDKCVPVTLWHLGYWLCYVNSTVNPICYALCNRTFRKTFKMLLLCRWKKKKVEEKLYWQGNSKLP
# CHRM5 antagonist: human M5 muscarinic receptor antagonists, primary screen, CHO cells, Fluo-8 calcium fluorescence; CHO-hM5 cells, ACh EC80; inhibition, % at 3 µM; Muscarinic acetylcholine receptor M5 (Homo sapiens), P08912; actives 0.59% (n = 360,000);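 active means inhibition above a per-plate cutoff, the mean of that plate's test compounds plus 3 SD, cut at about 27% in these data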;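 further: 0% = acetylcholine EC80 with DMSO and 100% = DMSO without agonist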
# M1 antag: human M1 muscarinic receptor antagonists, primary screen, CHO-K1 cells, Fluo-8 calcium fluorescence, 1536-well; Muscarinic acetylcholine receptor M1 (Homo sapiens), P11229; CHO-K1 hM1, ACh EC80 antagonist; inhibition, % at 3 µM; actives 1.3% (n = 360,000); AID 588852, 2011;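 active means percent inhibition above its own plate's cutoff, namely the mean of that plate's compound wells plus 3 SD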;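 further: peak over basal fluorescence ratio during 140 s after agonist addition; 0% = ACh EC80 plus DMSO and 100% = DMSO alone without agonist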
# M1 PAM: human M1 muscarinic receptor positive allosteric modulators, primary screen, CHO-K1 cells, Fluo-8 calcium fluorescence, 1536-well; activation, % at 3 µM; Muscarinic acetylcholine receptor M1 (Homo sapiens), P11229; CHO-K1 hM1, ACh EC20; 0% = ACh EC20, 100% = maximal ACh; actives 0.088% (n = 360,000); in the data active means activation above about 19%, passing the limit was not always enough
# M1 ag: human M1 muscarinic receptor agonists, primary screen, Fluo-8 calcium fluorescence, CHO-K1 cells, HTS; Muscarinic acetylcholine receptor M1 (Homo sapiens), P11229; CHO-K1 hM1, agonist mode; 0% DMSO, 100% acetylcholine EC100; activation, % at 3 µM; actives 0.33% (n = 360,000); AID 588814, 2011;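 active means activation above the run's mean compound activation plus 3 SD, cut at about 16% in these data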;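 further: peak over basal fluorescence ratio within a 140 s kinetic read after compound addition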
# M5 PAM: human M5 muscarinic receptor positive allosteric modulators, primary screen, CHO-K1 cells, Fluo-8 calcium fluorescence | AID 624038, 2012 | activation, % at 3 µM | actives 0.3% (n = 360,000) | Muscarinic acetylcholine receptor M5 (Homo sapiens), P08912 | CHO-K1 hM5, ACh EC20 PAM; 0% = ACh EC20, 100% = ACh EC100;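 active means activation above the run cutoff, the mean activation of all test compounds plus 3 SD, cut at about 18% in these data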
#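 System: CHO-K1 cell line with stable human muscarinic M5 receptor expression | Also added: EC20 acetylcholine as agonist stimulus | Compound: One concentration, 3 µM final (nominal) | Timing: Fluo-8 loading 80 min at 37 °C plus 30 min room temperature | Measured by: Fluo-8 calcium dye fluorescence, kinetic read | Read-out basis: % activation, ACh-normalized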
# * hit, by the source's call; . = no result shown.
SMILES,CHRM5 agonist,CHRM5 antagonist,M1 antag,M1 PAM,M1 ag,M5 PAM
CCOC(=O)CC1(C)Oc2cc(Cl)ccc2N1S(=O)(=O)c1ccc(C)cc1 (configuration not stated),-5,31*,.,.,.,-19
Cc1c(NS(=O)(=O)c2cccc(C(=O)N3CCC(C(N)=O)CC3)c2)c(=O)n(-c2ccccc2)n1C,0,-3,-35,31*,4,8
CC(C)(C)CN1CCC(Oc2cccc(C(=O)N3CCNC(=O)C3(C)C)c2)CC1,-11,31*,6,-11,9,-10
Cc1c(-c2ccccc2)[n+](=O)c(-c2ccc(Cl)cc2)c(C)n1[O-],-2,30*,-4,-2,-6,-11
COc1ccc(NC(=O)COc2ccccc2C(N)=O)cc1S(=O)(=O)N1CCCCC1,1,7,-17,14,-1,-3
O=[N+]([O-])c1ccc(N2CCN(C(=S)NC3CCCCC3)CC2)cc1,-1,13,21*,-21,2,-26
COc1ccc(-n2nc(C(=O)NCC(=O)N3CCN(Cc4ccc5c(c4)OCO5)CC3)c3ccccc3c2=O)cc1OC,-3,15,41*,-18,1,-11
O=C(CCC1CCCN(Cc2ccc3c(c2)CCO3)C1)NCc1ccc(F)c(F)c1 (configuration not stated),-10,-2,33*,-30,-12,2
O=C(Nc1nccs1)c1sc2cc(Cl)ccc2c1Cl,1,-3,-14,7,-3,23*
COc1ccc(Cl)cc1-c1nc(-c2ccc(NC(=O)c3ccncc3)cc2)no1,-7,-2,0,1,-3,0
CCCC[n+]1ccn(-c2nc3ccccc3nc2[N-]S(=O)(=O)c2ccccc2)c1,10,-21,-7,-7,19*,8
Cc1cc(C)c2nc(NC(=O)CN3C(=O)NC4(CCCC4)C3=O)sc2c1,2,-4,-1,1,-2,-1
C(=N\c1nc2ccccc2n1CCN1CCCCC1)/c1ccc2c(c1)OCO2,-3,-4,1,-1,-3,23*
COc1ccc(C(N)c2csc(Nc3cc(Oc4ccccc4)ncn3)n2)cc1 (configuration not stated),3,30*,82*,-29,2,-18
CC(NC(=S)Nc1cccc(C(F)(F)F)c1)C(C)(C)C (configuration not stated),3,16,46*,-17,-2,-20
CC1=C(C(=O)OCc2ccccc2)C(c2ccco2)C2=C(CC(C)(C)CC2=O)N1 (configuration not stated),-2,5,-3,-7,-3,-7
CCN(CC)C(=O)c1cccc(-c2csc(C(O)c3ccc(OC)cc3)n2)c1 (configuration not stated),8,10,8,-15,5,-11
CCc1nc(Cl)c(C#N)c2c1CCCC2,-6,13,-2,9,-10,2
CCCc1cc(=O)oc2cc(OCC(=O)NCCCn3ccnc3)ccc12,-9,7,-7,5,-5,-5
CN1C(=O)c2cccc3c(Br)ccc(c23)C1=O,-4,5,-17,6,-4,-1
COc1ccccc1N(C(=O)c1snc(C(N)=O)c1N)C(C(=O)NCc1ccccc1)c1ccc(O)cc1 (configuration not stated),-2,16,-6,7,-5,1
CCOC(=O)C1CCCN(C(=O)c2ccc([N+](=O)[O-])cc2)C1 (configuration not stated),-4,-5,-5,5,-11,-4
Cc1ccc(-c2nnc(CSc3nnc(C)s3)o2)cc1,-2,8,3,-3,-6,19*
COc1ccc(N2CCN(C(=O)CSc3nnc4c5cc(C)ccc5n(C)c4n3)CC2)cc1,1,-3,-13,7,-6,-3
NC(=O)CC(NC(=O)Cc1cccc2ccccc12)c1ccc(NC2CCCC2)c([N+](=O)[O-])c1 (configuration not stated),2,3,0,0,-4,-2
SMILES,CHRM5 agonist,CHRM5 antagonist,M1 antag,M1 PAM,M1 ag,M5 PAM
c1ccc(-c2ccccc2OCCN2CCCC2)cc1,-24,19,68*,-29,-11,-33
O=S1(=O)NC(=NCC(c2ccco2)N2CCCCC2)c2ccccc21 (configuration not stated),-19,7,57*,-24,-8,-24
CN1C(=O)c2cccc3c(Cl)ccc(c23)C1=O,-1,-9,-4,-2,-4,10
COc1ccc(C2CC(=O)C(C=NCCO)=C(O)C2)cc1 (configuration not stated),5,-12,-18,17,-1,19*
O=C(NC1CCCCC1)C1COc2ccccc2O1 (configuration not stated),-3,14,46*,-26,-7,-26
CCn1ccc(C(=O)Nc2ccc(Cl)cn2)n1,2,10,33*,-19,0,-11
O=C(NNC(=S)NC(=O)C12CC3CC(CC(C3)C1)C2)c1ccncc1,28*,12,15,-23,58*,-16
OC(COC(c1ccccc1)c1ccccc1)CN1CCCCC1 (configuration not stated),-11,3,-12,-4,-7,-9
CCOC(=O)N1CCC(NC2CCCCCCC2)CC1,-8,5,74*,-27,-7,-4
O=C(O)c1ccc(NC(=O)C2(c3ccccc3)CCCC2)cc1,-3,6,5,1,-1,3
Cc1cc(C)n(-c2ccc3cccc(NS(C)(=O)=O)c3n2)n1,-4,2,-12,8,0,-1
CCOc1ccc(C(C)NC(=S)NCc2ccc(F)cc2)cc1 (configuration not stated),5,6,15,-10,2,-6
Cc1ccc(NC(=O)COC(=O)c2ccccc2F)cc1S(=O)(=O)N1CCCCC1,3,3,9,-8,0,-5
